Calls of active or inactive are those of the source. The calls are words filed in the database; no cut-off is given here.
Key:
[1] = molecular target: T1, Inosine-5'-monophosphate dehydrogenase (Cryptosporidium parvum, UniProt Q8T6T2); test: Inhibition of recombinant Cryptosporidium parvum IMPDH assessed as production of NADH by fluorescence assay
T1 sequence (Q8T6T2 whole entry): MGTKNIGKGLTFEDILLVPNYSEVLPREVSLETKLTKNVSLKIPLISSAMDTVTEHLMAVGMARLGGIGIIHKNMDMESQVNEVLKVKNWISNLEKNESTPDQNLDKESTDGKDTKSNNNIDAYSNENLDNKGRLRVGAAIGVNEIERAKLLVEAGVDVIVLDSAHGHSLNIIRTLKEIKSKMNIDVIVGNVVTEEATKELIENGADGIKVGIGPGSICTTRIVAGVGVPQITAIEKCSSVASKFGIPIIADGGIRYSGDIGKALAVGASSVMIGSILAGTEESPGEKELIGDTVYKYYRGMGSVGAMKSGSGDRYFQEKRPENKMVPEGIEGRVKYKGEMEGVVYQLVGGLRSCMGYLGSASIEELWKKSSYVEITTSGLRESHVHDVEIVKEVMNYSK

[2] = molecular target: T1, Inosine-5'-monophosphate dehydrogenase; test: Inhibition of recombinant Cryptosporidium parvum IMPDH assessed as production of NADH by fluorescence assay in presence of 0.05% BSA
Method in brief: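 Enzyme inhibition was measured with 0.05% fatty acid free BSA added, to assess non-specific binding.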

Toxoplasma gondii [3] = test: Selectivity ratio for EC50 for wild type Toxoplasma gondii to EC50 for Cryptosporidium parvum IMPDH expressing Toxoplasma gondii; type: functional
Toxoplasma gondii [4] = test: Antiparasitic activity against Cryptosporidium parvum IMPDH expressing Toxoplasma gondii assessed as growth inhibition; type: functional, organism-based
Toxoplasma gondii [5] = test: Antiparasitic activity against wild type Toxoplasma gondii assessed as growth inhibition; type: functional, organism-based
Cryptosporidium parvum = test: Antiparasitic activity against Cryptosporidium parvum infected in IL12 knockout mouse model at 250 mg/kg, po for 7 days; type: functional, organism-based; design: dose 250 mg/kg
Method in brief: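 IL12 knockout mice were inoculated with 1,000 oocysts and, from 4 h post-infection, dosed by gavage once daily for 7 days at 250 mg/kg in 10% DMSO/corn oil. Controls were vehicle and paromomycin 2000 mg/kg. Oocysts from feces (days 0, 4, 7) were purified on sucrose gradients, stained 20 min with FITC-labelled OW50 antibody, and counted by flow cytometry, with ANOVA.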

Liver = test: Half life in mouse liver microsomes; type: ADME, Microsome
[6] = molecular target: T2, Inosine-5'-monophosphate dehydrogenase (Cryptosporidium parvum) (UniProt Q8T6T2); test: Pure noncompetitive inhibition of recombinant Cryptosporidium parvum IMPDH with respect to NAD+
T2 sequence (whole entry): T1 sequence (Q8T6T2 whole entry)

[7] = molecular target: T2, Inosine-5'-monophosphate dehydrogenase (Cryptosporidium parvum); test: Mixed type inhibition of recombinant Cryptosporidium parvum IMPDH with respect to NAD+

IC50 [1] [nM] | SMILES | IC50 [2] [nM] | other results
> 5000 | Cn1nc(CC(=O)Nc2ccc(Cl)cc2Cl)c2ccccc2c1=O | – | –
> 5000 | Cn1nc(CC(=O)Nc2ccc(Br)cc2C(F)(F)F)c2ccccc2c1=O | – | –
79 | Cc1cc(NC(=O)Cc2nn(C)c(=O)c3ccccc23)ccc1Cl | 96 | –
> 5000 | Cn1nc(CC(=O)Nc2ccc(C(F)(F)F)cc2)c2ccccc2c1=O | – | –
30 | Cn1nc(CC(=O)Nc2ccc(Br)c(Cl)c2)c2ccccc2c1=O | 75 | –
> 5000 | Cn1nc(CC(=O)Nc2ccc(S(C)(=O)=O)cc2)c2ccccc2c1=O | – | –
93 | Cn1nc(CC(=O)Nc2ccc3occc3c2)c2ccccc2c1=O | 85 | –
32 | O=C(Cc1n[nH]c(=O)c2ccccc12)Nc1ccc(Br)c(C(F)(F)F)c1 | 130 | –
> 5000 | Cn1nc(CC(=O)Nc2ccc3ocnc3c2)c2ccccc2c1=O | – | –
> 5000 | Cn1nc(CC(=O)Nc2ccc(OC(F)(F)F)cc2)c2ccccc2c1=O | – | –
> 5000 | COc1ccccc1NC(=O)Cc1nn(C)c(=O)c2ccccc12 | – | –
> 5000 | CC(C)c1ccc(NC(=O)Cc2nn(C)c(=O)c3ccccc23)cc1 | – | –
> 5000 | COc1cccc(NC(=O)Cc2nn(C)c(=O)c3ccccc23)c1 | – | –
200 | Cn1nc(CC(=O)Nc2ccc(Cl)c(F)c2)c2ccccc2c1=O | 240 | –
> 5000 | Cn1nc(CC(=O)Nc2ccc(F)cc2)c2ccccc2c1=O | – | –
> 5000 | Cn1nc(CC(=O)Nc2ccc(Cl)cc2C(F)(F)F)c2ccccc2c1=O | – | –
> 5000 | Cn1nc(CC(=O)Nc2cc(F)c(F)c(F)c2)c2ccccc2c1=O | – | –

IC50 [1] [nM] | SMILES | IC50 [2] [nM] | other results
> 5000 | Cn1nc(CC(=O)Nc2ccc(N)c(C(F)(F)F)c2)c2ccccc2c1=O | – | –
> 5000 | Cn1nc(CC(=O)Nc2cc(Cl)c(Cl)c(Cl)c2)c2ccccc2c1=O | – | –
> 5000 | Cn1nc(CC(=O)Nc2ccc(Br)cc2Br)c2ccccc2c1=O | – | –
63 | Cn1nc(CC(=O)Nc2ccc3ccccc3c2)c2ccccc2c1=O | 140 | –
> 5000 | COc1ccc(NC(=O)Cc2nn(C)c(=O)c3ccccc23)cc1C(F)(F)F | – | –
55 | Cn1nc(CC(=O)Nc2ccc(Cl)c(Cl)c2)c2ccccc2c1=O | 95 | –
> 5000 | COc1ccc(CNC(=O)Cc2nn(C)c(=O)c3ccccc23)cc1 | – | –
> 5000 | Cn1nc(CC(=O)Nc2cccc(C(F)(F)F)c2)c2ccccc2c1=O | – | –
150 | Cn1nc(CC(=O)Nc2ccc(F)c(C(F)(F)F)c2)c2ccccc2c1=O | 150 | –
– | Cn1nc(CC(=O)Nc2ccc3oc4ccccc4c3c2)c2ccccc2c1=O | 30 | Ratio EC50 (Toxoplasma gondii [3]): 7; EC50 (Toxoplasma gondii [4]): 400 nM; EC50 (Toxoplasma gondii [5]): 3000 nM
400 | Cc1cc(NC(=O)Cc2nn(C)c(=O)c3ccccc23)ccc1C#N | 460 | –
130 | Cn1nc(CC(=O)Nc2ccc(Br)cc2)c2ccccc2c1=O | 130 | –
230 | Cn1nc(CC(=O)Nc2ccc(Cl)cc2)c2ccccc2c1=O | 280 | –
> 2500 | Cn1nc(CC(=O)Nc2ccc(C#N)c(C#N)c2)c2ccccc2c1=O | > 2500 | –
> 5000 | Cn1nc(CC(=O)NC(C)(C)C)c2ccccc2c1=O | – | –
> 5000 | Cn1nc(CC(=O)NN)c2ccccc2c1=O | – | –

SMILES | IC50 [1] [nM] | IC50 [2] [nM] | other results
Cn1nc(CC(=O)Nc2ccc3c(c2)oc2ccccc23)c2ccccc2c1=O | > 5000 | – | –
Cc1cc2cc(NC(=O)Cc3nn(C)c(=O)c4ccccc34)ccc2o1 | 64 | 72 | –
Cn1nc(CC(=O)Nc2ccc(Br)c(C(F)(F)F)c2)c2ccccc2c1=O | 24 | 48 | Ratio EC50 (Toxoplasma gondii [3]): 14; EC50 (Toxoplasma gondii [4]): 300 nM; EC50 (Toxoplasma gondii [5]): 4000 nM
CCOc1ccc(NC(=O)Cc2nn(C)c(=O)c3ccccc23)cc1 | > 5000 | – | –
Cn1nc(CC(=O)Nc2ccc(Cl)c(C(F)(F)F)c2)c2ccccc2c1=O | 13 | 25 | Activity (Cryptosporidium parvum): inactive; Ratio EC50 (Toxoplasma gondii [3]): 60; EC50 (Toxoplasma gondii [4]): 400 nM; EC50 (Toxoplasma gondii [5]): 23000 nM; t1/2 (Liver): 1.32 h; Kii [6]: 3.4 nM; Kis [6]: 3.4 nM
Cn1nc(CC(=O)Nc2ccc(C#N)c(Cl)c2)c2ccccc2c1=O | 290 | 470 | –
O=C(Cc1n[nH]c(=O)c2ccccc12)Nc1ccc(Cl)c(C(F)(F)F)c1 | 40 | 61 | –
COc1ccc(NC(=O)Cc2nn(C)c(=O)c3ccccc23)cc1 | 1000 | 930 | Kii [7]: 7 µM; Kis [7]: 1.8 µM
CCn1c2ccccc2c2cc(NC(=O)Cc3nn(C)c(=O)c4ccccc34)ccc21 | > 5000 | – | –
COc1cc(NC(=O)Cc2nn(C)c(=O)c3ccccc23)ccc1Cl | 33 | 40 | –
Cn1nc(CC(=O)Nc2ccc(C#N)c(C(F)(F)F)c2)c2ccccc2c1=O | 54 | 52 | –
Cn1nc(CC(=O)Nc2ccc3oc4c(c3c2)CCCC4)c2ccccc2c1=O | 20 | 150 | Ratio EC50 (Toxoplasma gondii [3]): 2; EC50 (Toxoplasma gondii [4]): 500 nM; EC50 (Toxoplasma gondii [5]): 1000 nM
Cn1nc(CC(=O)Nc2ccc3[nH]c4ccccc4c3c2)c2ccccc2c1=O | > 5000 | – | –
Cn1nc(CC(=O)Nc2ccc(C#N)cc2)c2ccccc2c1=O | 950 | 940 | –
Cc1cc(NC(=O)Cc2nn(C)c(=O)c3ccccc23)ccc1Br | 70 | 140 | –
Cn1nc(CC(=O)Nc2ccc(Br)cc2F)c2ccccc2c1=O | 1100 | 1700 | –
Cn1nc(CC(=O)Nc2cccc(Cl)c2)c2ccccc2c1=O | > 5000 | – | –
Cn1nc(CC(=O)Nc2cc(Cl)cc(Cl)c2)c2ccccc2c1=O | > 5000 | – | –
Cc1ccc(NC(=O)Cc2nn(C)c(=O)c3ccccc23)cc1 | > 5000 | – | –

From ChEMBL document CHEMBL2311526, “Phthalazinone inhibitors of inosine-5'-monophosphate dehydrogenase from Cryptosporidium parvum” (Bioorg Med Chem Lett, 2013)
